Assay results published in ChEMBL document CHEMBL2169884, “Novel inhibitors of heat shock protein Hsp70-mediated luciferase refolding that bind to DnaJ” (Bioorg Med Chem, 2012).
Activity calls are given as the source filed them. The calls are words filed in the database; no cut-off is given here.

Experiments:
[1] = Inhibition of luciferase refolding in rabbit reticulocyte lysate preincubated for 30 mins measured after 1 hr by liquid scintillation counting
HeLa = experiment: Induction of Hsp70 in human HeLa cells at 10 uM after overnight incubation by solid state immuno assay relative to 17-AAG; type: functional
How it was run: (§1)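 HeLa or A172 cells treated overnight with compound; Hsp70 levels measured by solid-state immunoassay, with stimulation expressed relative to 1 µM 17-AAG as positive control.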

[2] = Inhibition of human HSP70/DnaJ-mediated luciferase refolding after 10 mins by liquid scintillation counting
How it was run: (§2)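 Luciferase (0.5 mg/mL) denatured in 6 M guanidine HCl in buffer A (25 mM Hepes pH 7.4, 50 mM potassium acetate, 5 mM DTT), 60 min at RT, then diluted 1:20. Refolding mixture: 0.5 µM Hsp70, 60 nM DnaJ, 125 ng denatured luciferase with compound in buffer containing 0.1 mM ATP, creatine phosphate and creatine phosphokinase. Incubated 1 h; DnaJ, luciferase or ATP varied in mechanism runs. Aliquots read by luciferin luminescence after 10 min. IC50 is the geometric mean of ≥3 determinations.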

[3] = Effect on luciferase activity up to 300 uM
A 172 = experiment: Induction of Hsp70 in human A172 cells at 10 uM after overnight incubation by solid state immuno assay relative to 17-AAG; type: functional
How it was run: as §1

Homo sapiens [4] = organism: Homo sapiens; experiment: Inhibition of human HSP70/DnaJ-mediated luciferase refolding after 10 mins by liquid scintillation counting in presence of 0.1 to 10 µg/mL of denatured luciferase
How it was run: as §2

Homo sapiens [5] = organism: Homo sapiens; experiment: Inhibition of human HSP70/DnaJ-mediated luciferase refolding after 10 mins by liquid scintillation counting in presence of up to 10 mM of ATP
How it was run: as §2

[6] = Binding affinity to DnaJ assessed as rightward shift in melting temperature at 10 to 30 uM by thermal denaturation assay
Homo sapiens [7] = organism: Homo sapiens; experiment: Inhibition of human Hsp70-mediated ATPase activity at 10 uM
[8] = Binding affinity to DnaJ assessed as rightward shift in melting temperature by thermal denaturation assay
Homo sapiens [9] = organism: Homo sapiens; experiment: Binding affinity to human Hsp70 assessed as rightward shift in melting temperature by thermal denaturation assay
Homo sapiens [10] = organism: Homo sapiens; experiment: Inhibition of DnaJ-mediated stimulation of human Hsp70 ATPase activity at 10 uM; settings: 0.1 to 3.2 uM, in the assay text read “at 0.1 to 3.2 uM” for “at 10 uM”
How it was run: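 Hsp70 (300 nM) incubated with 3.2 µM ATP and DnaJ (0.1–320 nM) at 37 °C for 5–40 min in pH 7.4 HEPES buffer with KCl, EGTA and MgCl2. Reactions stopped with EDTA stop buffer containing ADP tracer and antibody. ADP detected by Transcreener fluorescence (ex 580, em 620 nm).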

[11] = Binding affinity to DnaJ assessed as rightward shift in melting temperature at 3.2 to 32 uM by thermal denaturation assay
Homo sapiens [12] = organism: Homo sapiens; experiment: Binding affinity to human Hsp70 assessed as rightward shift in melting temperature at 3.2 to 32 uM by thermal denaturation assay

| SMILES | IC50 [1] | IC50 [2] | Activity [3] | Activity (HeLa) | Activity (A 172) | further results |
| --- | --- | --- | --- | --- | --- | --- |
| CCCCCOC(=O)C1=C(C)NC2(O)c3ccccc3C(=O)C12O (centres undefined) | 4.3 µM | > 30 µM | inactive | <10% | <10% | – |
| c1ccc(Nc2nc(-c3cccs3)cs2)cc1 | 1.1 µM | 22 µM | inactive | <10% | <10% | – |
| CCOC(=O)c1cccc(NC(=O)COc2ccc(Cl)cc2)c1 | – | > 32 µM | – | – | – | – |
| Clc1ccc(Nc2nc(-c3cccs3)cs2)cc1 | 4 µM | > 100 µM | inactive | <10% | <10% | – |
| COC(=O)c1cccc(NC(=O)COc2ccc(Cl)cc2Cl)c1 | – | > 32 µM | – | – | – | Activity [11]: inactive; Activity (Homo sapiens [12]): inactive |
| Clc1ccccc1C1Oc2ccccc2-c2cc(-c3ccco3)nn21 (centres undefined) | 8.8 µM | > 100 µM | inactive | <10% | <10% | – |

The next molecules have a lower IC50 [2] than those just listed; values first:

| IC50 [1] | IC50 [2] | Activity [3] | SMILES | Activity (HeLa) | Activity (A 172) | further results |
| --- | --- | --- | --- | --- | --- | --- |
| 0.81 µM | 0.62 µM | inactive | CCOC(=O)c1cccc(NC(=O)COc2ccccc2Cl)c1 | <10% | <10% | – |
| – | 0.6 µM | – | CCCOC(=O)c1cccc(NC(=O)COc2ccccc2Cl)c1 | – | – | – |
| – | 0.13 µM | – | CCCCOC(=O)c1cccc(NC(=O)COc2ccc(Cl)cc2Cl)c1 | – | – | inhibition (Homo sapiens [4]): inactive; inhibition (Homo sapiens [5]): Active; Tm(app) [6]: 2 °C; inhibition (Homo sapiens [7]): inactive; Activity [8]: Dose-dependent effect; Activity (Homo sapiens [9]): inactive; inhibition (Homo sapiens [10]): Active |
| – | 0.95 µM | – | COC(=O)c1cccc(NC(=O)COc2cc(Cl)ccc2Cl)c1 | – | – | – |
